{
  "source": "PubChem BioAssay AID602403",
  "about": "(The Scripps Research Institute Molecular Screening Center, 2012)",
  "biological_target": "Diacylglycerol lipase-alpha (Mus musculus) (UniProt Q6WQJ1)",
  "sequence (Q6WQJ1 whole entry, looked up)": "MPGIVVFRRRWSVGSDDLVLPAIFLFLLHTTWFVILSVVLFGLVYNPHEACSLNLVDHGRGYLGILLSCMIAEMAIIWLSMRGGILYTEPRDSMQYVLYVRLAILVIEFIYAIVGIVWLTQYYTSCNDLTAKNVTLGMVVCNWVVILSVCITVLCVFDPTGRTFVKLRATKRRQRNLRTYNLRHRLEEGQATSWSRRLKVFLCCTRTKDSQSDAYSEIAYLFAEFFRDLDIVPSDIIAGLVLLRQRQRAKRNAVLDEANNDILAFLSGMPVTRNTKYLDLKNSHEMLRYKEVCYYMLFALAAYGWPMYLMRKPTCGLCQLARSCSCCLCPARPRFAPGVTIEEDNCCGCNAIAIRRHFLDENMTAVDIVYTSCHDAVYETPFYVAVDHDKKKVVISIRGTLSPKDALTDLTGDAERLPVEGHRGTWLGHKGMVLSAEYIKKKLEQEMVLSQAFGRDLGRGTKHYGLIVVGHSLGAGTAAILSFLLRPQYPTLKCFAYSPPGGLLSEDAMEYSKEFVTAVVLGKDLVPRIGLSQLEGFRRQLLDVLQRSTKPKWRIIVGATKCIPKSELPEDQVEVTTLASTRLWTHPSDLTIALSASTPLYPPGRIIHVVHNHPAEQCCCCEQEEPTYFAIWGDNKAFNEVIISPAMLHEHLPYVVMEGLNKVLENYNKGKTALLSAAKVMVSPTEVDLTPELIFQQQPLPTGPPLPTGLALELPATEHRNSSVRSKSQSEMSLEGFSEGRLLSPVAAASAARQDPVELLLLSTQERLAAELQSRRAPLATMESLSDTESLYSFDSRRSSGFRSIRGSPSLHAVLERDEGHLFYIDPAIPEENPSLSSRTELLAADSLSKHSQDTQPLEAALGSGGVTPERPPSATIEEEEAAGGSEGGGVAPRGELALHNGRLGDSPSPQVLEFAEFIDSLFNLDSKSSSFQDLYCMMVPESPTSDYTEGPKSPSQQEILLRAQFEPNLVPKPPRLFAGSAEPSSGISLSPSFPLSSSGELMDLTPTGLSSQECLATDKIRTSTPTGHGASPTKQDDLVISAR",
  "assay": "blocking of DAGLa probe labeling in membranes – biochemical, gel-based competitive ABPP, recombinant, fluorescence, selectivity assay for DAGLb inhibitor project, late-stage follow-up (AID 602403)",
  "details": "HEK293T membrane mouse DAGLa, at 0.4 µM, hits give high values",
  "outline": "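Material: membrane proteome of 293T HEK cells transiently overexpressing mouse DAGLa; Also added: HT-01 probe, 1 µM; Read-out: percent inhibition from band integrated optical density versus DMSO control; Benchmarks: high control DMSO without compound, low control blank-gel background; Measured by: in-gel fluorescence after SDS-PAGE; Schedule: 30 min compound plus 30 min probe, 37 °C.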",
  "note": "Values without a mark were called inactive.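 Rule for the calls: active = inhibition of the enzyme-probe labelling of at least 50% at one fixed dose; inactive = inhibition below 50%.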",
  "data": [
    {"molecule": "O=C(N1CCCCC1Cc1ccccc1)n1cc(-c2ccc(-c3ccccc3)cc2)nn1", "note": "(stereo unspecified)", "values": [
      {"measurement": "inhibition", "value": 40, "unit": "%"}
    ]}
  ]
}
